Source: ChEMBL document CHEMBL1123207, “Synthesis and structure-activity relationships of antibacterial phosphonopeptides incorporating (1-aminoethyl)phosphonic acid and (aminomethyl)phosphonic acid” (1986)
In brackets after ≈: the same amount, converted by molar mass.

What was measured:
Escherichia coli [1] = assay: Compound was tested for its antibacterial activity against Escherichia coli NCIB 8879 strain.; format: functional
Enterobacter = assay: Compound was tested for its antibacterial activity against Enterobacter 250002 strain.; format: functional
Haemophilus influenzae [2] = assay: Compound was tested for its antibacterial activity against Haemophilus influenzae NCTC 4560 strain.; format: functional
Klebsiella aerogenes = assay: Compound was tested for its antibacterial activity against Klebsiella aerogenes 331001 strain.; format: functional
Salmonella typhimurium = assay: Compound was tested for its antibacterial activity against Salmonella Typhimurium 538003 strain.; format: functional, Salmonella enterica subsp. enterica serovar Typhimurium; conditions: Salmonella enterica
Staphylococcus aureus [3] = assay: Compound was tested for its antibacterial activity against Staphylococcus aureus NCIB 8625 strain.; format: functional
Serratia marcescens = assay: Compound was tested for its antibacterial activity against Serratia marcescens ATCC 14756 strain.; format: functional
Enterococcus faecalis [4] = assay: Compound was tested for its antibacterial activity against Streptococcus faecalis 58511 strain.; format: functional
Escherichia coli [5] = assay: In vivo antibacterial activity was measured relative to alafosfalin against Escherichia coli 281007 strain after po administration.; format: functional
How it was run: (§1)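 Mouse septicaemia model infected with E. coli 281007. Compound was dosed at 1, 3 and 5 h after infection, orally (po) for line 13 and subcutaneously (sc) for line 14. Activity is the relative molar activity of the analogue versus the L-Ala-L-Ala(P) reference, with both CD50 values taken in µmol/kg.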

Escherichia coli [6] = assay: In vivo antibacterial activity was measured relative to alafosfalin against Escherichia coli 281007 strain after sc administration.; format: functional; how it was run: as §1
Haemophilus influenzae [7] = assay: Compound was tested in vitro for its antibacterial activity against Haemophilus influenzae NCTC 4560 strain.; format: functional
Staphylococcus aureus [8] = assay: Compound was tested in vitro for its antibacterial activity against Staphylococcus aureus 561037 strain.; format: functional
Enterococcus faecalis [9] = assay: Compound was tested in vitro for its antibacterial activity against Streptococcus faecalis FS5 strain.; format: functional
Escherichia coli [10] = assay: Compound was tested in vitro for its antibacterial activity against Escherichia coli NCIB 8879 strain.; format: functional

SMILES | MIC (Escherichia coli [1]) [µg/mL] | MIC (Enterobacter) [µg/mL] | MIC (Haemophilus influenzae [2]) [µg/mL] | MIC (Klebsiella aerogenes) [µg/mL] | MIC (Salmonella typhimurium) [µg/mL] | MIC (Staphylococcus aureus [3]) [µg/mL] | MIC (Serratia marcescens) [µg/mL] | MIC (Enterococcus faecalis [4]) [µg/mL] | CD50 (Escherichia coli [5]) [relative molar activity] | CD50 (Escherichia coli [6]) [relative molar activity] | MIC (Haemophilus influenzae [7]) [µg/mL] | MIC (Staphylococcus aureus [8]) [µg/mL] | MIC (Enterococcus faecalis [9]) [µg/mL] | MIC (Escherichia coli [10]) [µg/mL]
C[C@@H](NC(=O)[C@@H](N)Cc1ccccc1)P(=O)(O)O | 0.5 (≈ 1.84 µM) | 2 (≈ 7.35 µM) | 32 (≈ 118 µM) | 1 (≈ 3.67 µM) | 32 (≈ 118 µM) | 4 (≈ 14.7 µM) | 4 (≈ 14.7 µM) | 2 (≈ 7.35 µM) |  |  |  |  |  | 
C[C@@H](NC(=O)[C@@H](N)CC[S+](C)[O-])P(=O)(O)O (some centres undefined) | 4 (≈ 14.7 µM) | 32 (≈ 118 µM) | 16 (≈ 58.8 µM) | 4 (≈ 14.7 µM) | > 128 | 8 (≈ 29.4 µM) | 32 (≈ 118 µM) | 4 (≈ 14.7 µM) |  |  |  |  |  | 
CCC[C@H](NC(=O)CNC)C(=O)N[C@@H](CCC)C(=O)N[C@H](C)P(=O)(O)O |  |  |  |  |  |  |  |  | 1.1 | 1.9 | 0.015 (≈ 0.038 µM) | 16 (≈ 40.6 µM) | 0.12 (≈ 0.304 µM) | 0.04 (≈ 0.101 µM)
C[C@@H](NC(=O)[C@@H](N)CF)P(=O)(O)O | 0.25 (≈ 1.17 µM) | 32 (≈ 149 µM) | 8 (≈ 37.4 µM) | 4 (≈ 18.7 µM) | 32 (≈ 149 µM) | 16 (≈ 74.7 µM) |  | 32 (≈ 149 µM) |  |  |  |  |  | 
C[C@@H](NC(=O)[C@@H](N)CCC/N=C(\N)N[N+](=O)[O-])P(=O)(O)O | 0.5 (≈ 1.53 µM) | 8 (≈ 24.5 µM) |  | 2 (≈ 6.13 µM) | 64 (≈ 196 µM) | 32 (≈ 98.1 µM) | 4 (≈ 12.3 µM) | 2 (≈ 6.13 µM) |  |  |  |  |  | 
CSCC[C@H](N)C(=O)N[C@H](C)P(=O)(O)O | 0.25 (≈ 0.976 µM) | 1 (≈ 3.9 µM) | 16 (≈ 62.4 µM) | 0.12 (≈ 0.468 µM) | 8 (≈ 31.2 µM) | 1 (≈ 3.9 µM) | 2 (≈ 7.8 µM) | 1 (≈ 3.9 µM) |  |  |  |  |  | 
C[C@@H](NC(=O)[C@@H](N)CCCN=C(N)N)P(=O)(O)O | 0.25 (≈ 0.889 µM) | 1 (≈ 3.56 µM) | 128 (≈ 455 µM) | < 0.12 | 32 (≈ 114 µM) | 16 (≈ 56.9 µM) | 2 (≈ 7.11 µM) | 16 (≈ 56.9 µM) | 7.7 | 8.3 | 128 (≈ 455 µM) | 16 (≈ 56.9 µM) | 16 (≈ 56.9 µM) | 0.25 (≈ 0.889 µM)
CCCSC[C@H](N)C(=O)N[C@H](C)P(=O)(O)O | 0.06 (≈ 0.222 µM) | 0.06 (≈ 0.222 µM) | 64 (≈ 237 µM) | 0.03 (≈ 0.111 µM) | 0.25 (≈ 0.925 µM) | 8 (≈ 29.6 µM) | 0.5 (≈ 1.85 µM) | 2 (≈ 7.4 µM) |  |  |  |  |  | 
C[C@H](N)C(=O)N[C@@H](C)C(=O)N[C@H](C)P(=O)(O)O |  |  |  |  |  |  |  |  |  |  | 0.06 (≈ 0.225 µM) | 4 (≈ 15 µM) | 0.06 (≈ 0.225 µM) | 0.5 (≈ 1.87 µM)
CCC[C@H](NC(=O)[C@H](CC(C)C)NC)C(=O)N[C@@H](CCC)C(=O)N[C@H](C)P(=O)(O)O |  |  |  |  |  |  |  |  |  |  | 0.25 (≈ 0.555 µM) | 32 (≈ 71 µM) | 0.25 (≈ 0.555 µM) | 2 (≈ 4.44 µM)
